# Screening data from PubChem BioAssay.
# This is a sample that favours compounds with a hit; in the whole collection about 2.5% have one here.
# SIAE inh: human SIAE inhibition, primary screen. SIAE FP-Rh probe binding, fluorescence polarization. inhibition, % at 9.66 µM. 0.69% of 370,000 active. AID 1053197;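 active means inhibition above a cutoff: mean of compounds within the control limits plus 3 SD of those, cut at about 17% in these data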;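 further: 0% = plate median of compound wells and 100% = probe without SIAE protein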
# TCR CD3 inh: human TCR-CD3 binding inhibition. TAMRA-labeled TCR probe fluorescence, biochemical. inhibition, % at 9.4 µM. 0.37% of 360,000 active. AID 651800; in the data active means inhibition above about 19%;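 further: recombinant mutant TCR 2C K166C tagged with TAMRA read by polarization; 0% = receptor in buffer alone and 100% = receptor with positive control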
# mABHD4 FP: inhibits mouse alpha/beta hydrolase domain 4. Q8VD66. purified mABHD4, FP-Rh probe fluorescence polarization. inhibition, % at 8.92 µM. 0.54% of 370,000 active. AID 720543;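 active means inhibition exceeding the mean over every tested compound plus 3 SD, cut at about 30% in these data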;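 further: 0% = plate median of compound wells and 100% = S159A mutant with DMSO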
#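 Assay system: Wild-type mouse ABHD4 protein | Medium: HEPES pH 7.0 buffer, 150 mM NaCl, 0.01% Pluronic F-127 | Incubation: Enzyme–compound pre-incubation 45 min, then probe 60 min, both 25 °C | Technique: Fluorescence polarization with parallel and perpendicular emission, 525/598 nm | Evaluation: % inhibition of FP-Rh probe binding versus controls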
# rCAG RNA binder: binds r(CAG) RNA repeats; r(CAG) RNA repeat, TO-PRO-1 dye displacement fluorescence; inhibition, % at 3 µM; 1.3% of 370,000 active; AID 651821;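 active means inhibition above the plate cutoff, the mean of all test compounds on that plate plus 3 SD, cut at about 35% in these data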;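 further: 0% = DMSO alone and 100% = 100 µM mitoxantrone as full dye displacement; higher means more dye released from RNA so lower well fluorescence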
# HTRA1 inh: blocks human HTRA1 serine peptidase. Q92743. recombinant HTRA1, FP-rhodamine activity-based probe, fluorescence polarization. inhibition, % at 5.96 µM. 0.5% of 340,000 active. AID 504803; in the data active means inhibition above about 36%;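 further: 0% = enzyme with DMSO and 100% = wells lacking enzyme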
# Target sequence (Q92743 whole entry, looked up): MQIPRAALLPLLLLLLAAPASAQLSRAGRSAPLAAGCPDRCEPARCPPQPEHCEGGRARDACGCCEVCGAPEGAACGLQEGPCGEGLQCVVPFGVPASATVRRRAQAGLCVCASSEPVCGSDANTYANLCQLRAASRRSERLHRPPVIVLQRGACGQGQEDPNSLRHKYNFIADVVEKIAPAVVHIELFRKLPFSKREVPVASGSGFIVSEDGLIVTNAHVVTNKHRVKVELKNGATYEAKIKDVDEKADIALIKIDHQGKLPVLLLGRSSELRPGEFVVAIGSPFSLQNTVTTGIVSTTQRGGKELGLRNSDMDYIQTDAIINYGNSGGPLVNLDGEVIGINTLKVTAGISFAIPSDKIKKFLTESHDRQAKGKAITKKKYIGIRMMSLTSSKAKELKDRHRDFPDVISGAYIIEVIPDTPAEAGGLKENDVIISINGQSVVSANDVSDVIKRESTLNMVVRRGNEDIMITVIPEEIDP
# rCAG bind conf: r(CAG) RNA repeat binding, confirmation. shares compounds with rCAG RNA binder. TO-PRO-1 dye displacement fluorescence. inhibition, % at 3 µM. 70% of 4,300 active. AID 652065;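 active means inhibition above a per-plate cutoff, the mean inhibition of sample wells plus 3 SD, cut at about 35% in these data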;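 further: loss of TO-PRO-1 fluorescence as compound displaces dye from 1x1 AA loop RNA; 0% = DMSO only wells and 100% = 100 µM mitoxantrone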
# dCAG dye counter: counter-screen for rCAG RNA binders: DNA CAG dye complex inhibitors; shares compounds with rCAG RNA binder; d(CAG) DNA oligo TO-PRO-1 dye displacement, fluorescence; inhibition, % at 3 µM; 94% of 4,300 active; AID 652068;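 active means inhibition above its plate's cutoff, the mean test-well inhibition plus 3 SD, cut at about 4.8% in these data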;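 further: 0% = DNA dye mix with DMSO and 100% = 100 µM mitoxantrone; hits displace the dye from DNA and so lower well fluorescence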
# DNA CAG DR: DNA CAG dye complex inhibition, dose response counter-screen; DNA CAG/GTC duplex TO-PRO-1 dye displacement fluorescence; 20% of 250 active; shares compounds with rCAG RNA binder; IC50, µM; AID 686960; in the data active means IC50 below about 10 µM
# Numbers without * were called inactive; i = inactive; nt = no result given; ! = not active in a repeat.
SMILES,SIAE inh,TCR CD3 inh,mABHD4 FP,rCAG RNA binder,HTRA1 inh,rCAG bind conf,dCAG dye counter,others
Cc1cccc2cc3c(N)c(C#N)sc3nc12,-5,-4,3,26,-10,nt,nt,
Cc1ccc(S(=O)(=O)Nc2nc(-c3ccccc3)cs2)cc1,0,-5,1,40*,-4,26,6.1*,
O=C(Cc1cccc(C(F)(F)F)c1)NCc1cccc(Cl)c1,6,2,-3,0,-9,nt,nt,
CCN(CC)S(=O)(=O)c1ccc(C(=O)Nc2nnc(NC(=S)Nc3ccccc3)s2)cc1,-65,-17,-23,61*,-19,64*,33*,
Cc1ccc([C@H]2C(C(=O)O)=CC[C@@H](c3cccs3)N2S(=O)(=O)c2ccc(C)cc2)cc1,1,6,12,61*,-7,48*,17*,
O=C(O)COc1ccccc1C=NNc1ccc([N+](=O)[O-])cc1S(=O)(=O)Nc1ccc(Cl)cc1,-12,-2,5,88*,-45,91*,69*,
COc1ccc(/C=N/Nc2ccccc2C(=O)O)cc1Cn1cc([N+](=O)[O-])cn1,6,3,13,50*,-1,40*,13*,
Cc1ccc(NC(=O)Nc2cccc(Cl)c2)c(C(=O)O)c1,-10,0,3,47*,-9,21,3,
O=C(Oc1cccc2cccnc12)c1ccco1,3,-2,0,1,31,nt,nt,
Brc1ccc(C2Nc3cccc4cccc(c34)N2)cc1,2,-5,9,12,5,nt,nt,
Cc1cc(OCC(=O)Nc2ccc(OCc3ccccc3)cc2)nc(C(C)C)n1,-1,3,6,-4,-5,nt,nt,
CC(=O)c1ccc(NC(=O)CN2C(=O)/C(=C/C=C/c3ccccc3)SC2=S)cc1,-18,-12,-45,38*,-27,22,15*,
Cc1cc(NS(=O)(=O)c2ccc(NC(=O)C(c3ccccc3)c3ccccc3)cc2)no1,2,15,-14,59*,-16,47*,18*,
Oc1ccccc1-c1ccn[nH]1,-2,-3,0,1,6,nt,nt,
COc1ccccc1N1CC(C(=O)NC2CCCCCC2)CC1=O (stereo unspecified),0,-1,-5,1,5,nt,nt,
CCCc1nc2ccc(Cl)cn2c1Cc1cccc(Cl)c1,4,-6,-11,6,nt,nt,nt,
O=C1CCCC2=C1C(c1cccs1)Nc1ccc3ncccc3c12 (stereo unspecified),3,-3,6,2,4,nt,nt,
COc1cccc(-c2nc(Oc3cccc(C)c3C)c3ccccc3n2)c1O,3,2,-3,-2,4,nt,nt,
C[C@H](CCC(=O)O)[C@H]1CC[C@H]2[C@@H]3CC[C@@H]4C[C@H](O)CC[C@]4(C)[C@H]3C[C@H](O)[C@]12C,0,6,-19,37*!,0,40*,6.7*,
CC(C)=CCc1c(O)cc2c(=O)c3ccc(O)cc3oc2c1O,-40,0,-63,33,-57,nt,nt,
CCOc1ccc(Cn2c(O)cc(=O)[nH]c2=O)cc1,-10,9,1,47*,-12,12,4,
O=C(NC(Cc1c[nH]c2ccccc12)C(=O)O)OCC1c2ccccc2-c2ccccc21 (stereo unspecified),2,-3,-12,69*,nt,59*,18*,
Cc1ccc(N=C2S/C(=C/c3cccc(OCC(=O)O)c3)C(=O)N2C)cc1C,-12,-4,10,58*,-12,64*,23*,
O=C(COC(=O)c1ccc(NS(=O)(=O)c2cccs2)cc1O)NCc1ccccc1,-2,-1,5,38*,7,25,6.4*,
C=CCNC(=O)Nc1cc(Cl)ccc1OC,4,8,-6,1,6,nt,nt,
SMILES,SIAE inh,TCR CD3 inh,mABHD4 FP,rCAG RNA binder,HTRA1 inh,rCAG bind conf,dCAG dye counter,others
COc1cc(/C=C2/C(=O)NN(c3cccc(F)c3)C2=O)ccc1OC(=O)c1ccco1,-4,0,19,46*,-6,82*,44*,
O=C(Nc1ccsc1C(=O)O)c1cccc(C(F)(F)F)c1,2,-7,-9,12,-12,nt,nt,
CCOC(=O)c1c(NC(=O)C2C3C=CC(C3)C2C(=O)O)sc2c1CC(C)CC2 (stereo unspecified),-1,-7,5,48*,1,54*,14*,
CC(=O)NC(c1cc(Cl)c2cccnc2c1O)C1CC1 (stereo unspecified),16,1,4,-4,32,nt,nt,
COc1ccc(Br)cc1/C=N/Nc1cccc(C(=O)O)c1,0,5,20,22,-2,nt,nt,
CCOc1ccccc1NC(=O)CSc1nc2nc(-c3cccs3)cc(C(F)(F)F)c2c(=O)[nH]1,-51,0,-84,70*,-37,79*,48*,
O=C(Nc1ccc(S(=O)(=O)Nc2nccs2)cc1)c1nn(-c2ccc(F)cc2)ccc1=O,-14,-1,16,46*,8,45*,20*,
Cc1ccc(C)c(OCC(=O)Nc2ccc(C(=O)O)cc2NC(=O)COc2cc(C)ccc2C)c1,-9,11,-24,74*,-37,75*,40*,
CCOc1ccc(Br)cc1S(=O)(=O)Nc1ccc(Cl)c(S(=O)(=O)N(C)C)c1,-2,-2,14,36*,-8,34,9.0*,
CS(=O)(=O)N(CC(=O)N/N=C/c1ccc(OCC(=O)N2CCOCC2)cc1)c1ccccc1Cl,-3,2,2,1,6,nt,nt,
CCc1ccc(OCC(=O)Nc2ccc(S(=O)(=O)Nc3cc(C)on3)cc2)c(Br)c1,-10,-1,-31,78*,-27,74*,28*,DNA CAG DR=i
COC(=O)c1ccc(N2NC(=O)/C(=C/c3cc(OC)c(O)c(OC)c3)C2=O)cc1,-6,-12,23,42*,-9,15,4.6*,
Cc1ccc(S(=O)(=O)N2[C@@H](c3cccc(Cl)c3)C(C(=O)O)=CC[C@H]2c2cccs2)cc1,-6,5,10,58*,-25,50*,15*,
CCOc1ccc(-n2c(=S)sc3c(=O)[nH]c(SCC(=O)NCc4ccco4)nc32)cc1,10,1,7,47*,-3,41*,12*,
CCC(C)[C@@H](NC(=O)OC(C)(C)C)c1nnc(S(=O)(=O)Cc2cccc(C)c2)o1 (stereo partly specified),-1,8,22,-7,-6,nt,nt,
